SIAE primary – human SIAE inhibitors, primary screen, biochemical, fluorescence polarization, FP-Rh probe, 1536-well HTS | Sialate O-acetylesterase (Homo sapiens), Q9HAT2 | SIAE FP-Rh probe binding | inhibition, % at 9.66 µM | actives 0.69% (n = 370,000);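 active means inhibition above a cutoff: mean of compounds within the control limits plus 3 SD of those, cut at about 17% in these data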;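 further: 0% = plate median of compound wells and 100% = probe without SIAE protein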
rCAG RNA binder – binders of r(CAG) RNA repeats, primary screen, biochemical, fluorescence. r(CAG) RNA repeat, TO-PRO-1 dye displacement fluorescence. inhibition, % at 3 µM. actives 1.3% (n = 370,000);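 active means inhibition above the plate cutoff, the mean of all test compounds on that plate plus 3 SD, cut at about 35% in these data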;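 further: 0% = DMSO alone and 100% = 100 µM mitoxantrone as full dye displacement; higher means more dye released from RNA so lower well fluorescence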
HTRA1 inhibitor – HTRA1 serine protease inhibitors, primary screen, biochemical, fluorescence polarization, HTS; Q92743; recombinant HTRA1, FP-rhodamine activity-based probe; inhibition, % at 5.96 µM; actives 0.5% (n = 340,000); AID 504803, 2011; in the data active means inhibition above about 36%;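 further: 0% = enzyme with DMSO and 100% = wells lacking enzyme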
TCR CD3 inh – inhibitors of human TCR-CD3 interaction, primary screen, biochemical, fluorescence, TAMRA-labeled TCR probe. actives 0.37% (n = 360,000). AID 651800, 2012. T-cell receptor (TCR). inhibition, % at 9.4 µM; in the data active means inhibition above about 19%;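 further: recombinant mutant TCR 2C K166C tagged with TAMRA read by polarization; 0% = receptor in buffer alone and 100% = receptor with positive control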
mABHD4 FP – ABHD4 inhibitors, primary screen, biochemical, fluorescence polarization, mouse | (Lyso)-N-acylphosphatidylethanolamine lipase (Mus musculus), Q8VD66 | purified mABHD4, FP-Rh probe fluorescence polarization | inhibition, % at 8.92 µM | actives 0.54% (n = 370,000) | AID 720543, 2013;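 active means inhibition exceeding the mean over every tested compound plus 3 SD, cut at about 30% in these data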;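 further: 0% = plate median of compound wells and 100% = S159A mutant with DMSO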
Target sequence (Q8VD66 whole entry, looked up): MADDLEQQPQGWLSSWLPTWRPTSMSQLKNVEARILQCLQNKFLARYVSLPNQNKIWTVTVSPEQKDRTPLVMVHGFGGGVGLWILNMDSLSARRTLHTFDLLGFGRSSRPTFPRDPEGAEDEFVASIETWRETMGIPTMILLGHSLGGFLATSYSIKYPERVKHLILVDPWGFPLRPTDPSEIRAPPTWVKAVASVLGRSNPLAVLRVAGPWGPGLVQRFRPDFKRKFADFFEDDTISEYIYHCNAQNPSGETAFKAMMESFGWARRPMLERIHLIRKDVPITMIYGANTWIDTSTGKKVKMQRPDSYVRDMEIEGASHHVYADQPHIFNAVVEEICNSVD
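Test system: mouse ABHD4 enzyme, wild type. Reagent: FP-Rh fluorescent activity-based probe, added after compound pre-incubation. Timing: pre-incubation 45 min, probe exposure 60 min, at 25 °C. Technique: FP readout, ex 525 nm / em 598 nm. Benchmarks: high control S159A mutant with DMSO, low control median of compound wells.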
SIAE inh conf – human SIAE inhibitors, retest, confirmation, biochemical, fluorescence polarization, FP-Rh probe, triplicate; shares compounds with SIAE primary; SIAE FP-Rh activity-based probe; inhibition, % at 9.66 µM; actives 13% (n = 2,300); AID 1117263, 2014;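 active means mean inhibition of the replicates above the hit cutoff set in the primary screen, cut at about 17% in these data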;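 further: 0% = SIAE with DMSO and probe and 100% = probe without SIAE; inhibitors lower polarization as more probe stays unbound to SIAE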
* = called active by the depositor; / = no result given. Compounds with a hit are over-represented: about 2.5% of the library has one in this group of screens.

SMILES	SIAE primary	rCAG RNA binder	HTRA1 inhibitor	TCR CD3 inh	mABHD4 FP	SIAE inh conf
Cc1cc(C)cc(OCCNC(=O)C(C)N2C(=O)c3ccccc3C2=O)c1 (centres undefined)	-1.5	-4.3	-4.9	7.4	1.5	/
Cc1cc(C)c2c(c1)/C(=N/NC(=S)Nc1ccc(F)cc1)CCC2	19.5*	5.8	3.0	5.7	11.8	3.8
CCCC(=O)Nc1ccc2oc(-c3cncc(Br)c3)nc2c1	2.1	-0.8	4.4	-3.4	0.7	/
CC(=O)c1ccc(OCc2cc(C(=O)N3CCCCC3c3cccnc3)no2)cc1 (centres undefined)	-2.3	-8.2	-1.2	2.6	0.0	/
Cc1nn(Cc2ccc(Cl)cc2Cl)c(C)c1NC(=O)c1nc2n(n1)C(C(F)F)CC(C)N2 (centres undefined)	30.8*	2.8	0.4	-4.6	6.1	2.5
O=C(Cc1cn(Cc2ccccc2)c2ccccc12)Nc1ccc(Oc2cccnc2)cc1	-6.7	10.6	/	-0.6	-9.1	/
C=CCNc1nc(NCc2cccc(OC)c2)c2sc(-c3ccccc3)cc2n1	20.5*	8.0	/	-5.4	11.7	2.5
COc1ccccc1NC(=S)NCCN1CCOCC1	17.1*	0.5	-3.1	-5.0	-2.2	3.1
COCCCN(C(=O)c1cc2c(s1)CCC2)c1c(N)n(Cc2ccccc2)c(=O)[nH]c1=O	0.7	13.4	4.6	7.0	6.8	/
Cc1ccc(S(=O)(=O)N2[C@@H](c3cccc(Cl)c3)C(C(=O)O)=CC[C@H]2c2ccc(Cl)cc2)cc1	-7.2	10.3	-72.4	-3.9	11.1	/
Cc1cccc(OCCn2cc(/C=N/NC(=O)c3ccncc3)c3ccccc32)c1	30.9*	7.6	6.2	6.8	7.4	-2.7
COc1ccc(-c2oc3cc(OC(C)=O)cc(OC(C)=O)c3c(=O)c2OC)cc1	-6.1	8.2	-2.7	6.2	-20.4	/
O=C1C2C3C=CC(C3=C3CCCCC3)C2C(=O)N1c1ccccc1 (centres undefined)	19.1*	0.2	-2.7	-2.8	1.4	1.9
COC(=O)c1ccccc1CSc1nsc(/C=C/N(C)C)c1C#N	/	/	-5.9	/	/	/
O=C(CNC(=O)c1ccc(Cl)cc1Cl)OCN1C(=O)c2ccccc2C1=O	19.1*	-3.2	2.0	0.0	1.2	-4.5
Cc1ccc(C)c(C(=O)CN2Cc3ccccc3C2=O)c1	22.6*	-3.4	0.8	0.3	1.0	-4.3
COc1ccc2c(c1)CC/C(=C/c1ccncc1)C2=O	/	/	-5.9	/	/	/
CC(C)Cc1nnc(NC(=O)CCC(=O)NCc2ccccc2Cl)s1	18.0*	1.7	12.5	5.8	7.0	-3.1
COC(=O)C1CCN(C(=O)COC(=O)CNC(=O)c2ccc(Cl)cc2Cl)CC1	19.6*	3.4	11.0	-5.2	1.8	-3.9
Cc1ccc(Cc2nnc(SCC(=O)Nc3ccccc3Cl)[nH]c2=O)cc1	-10.6	15.7	-6.0	-2.0	0.9	/
CCOC(=O)C1=C(C)Nc2ccccc2N/C1=N\S(=O)(=O)c1cccc(Cl)c1	0.6	33.5	6.5	-2.9	-4.8	/
NC(=S)N/N=C/c1ccc(-c2cccc([N+](=O)[O-])c2)o1	1.7	10.6	-3.5	2.9	3.4	/
COC(=O)[C@]12C[C@H](CC(=O)NCCCN3CCCC3=O)C(=O)N(Cc3ccccc3)C1=C[C@H](C(C)(C)C)O[C@@H]2C	-3.1	-1.2	/	0.1	0.9	/
O=C(c1cccc(-n2cccc2)c1)N1CCN(S(=O)(=O)c2ccccc2Br)CC1	-6.4	-3.2	-10.8	6.4	-6.1	/
CCC/C(=N/NC(=O)c1ccccc1Cl)c1ccccc1	17.4*	0.2	-2.5	3.3	1.1	0.0
Cc1ccc(C(=O)O)cc1NC(=S)NC(=O)Cc1ccccc1	-3.4	3.9	12.5	-10.7	-13.4	/
S=C(NCCCc1cnc[nH]1)NCCCN(Cc1ccc(Cl)cc1)c1ccc(Br)cn1	17.4*	8.4	/	-2.8	9.5	26.7*
COCCSc1nnc(NC(=O)c2ccc3c(c2)OCO3)s1	18.5*	2.9	8.6	-0.5	3.9	-2.4
Cc1c(/C=N/NC(=O)c2ccccc2O)c2ccccn2c1C(=O)c1ccc(F)cc1	37.0*	7.3	10.2	2.3	5.7	-1.7

Source: PubChem (The Scripps Research Institute Molecular Screening Center)
